Measured values taken from ChEMBL document CHEMBL1123105, “New bidentates as full inhibitors of enkephalin-degrading enzymes: synthesis and analgesic properties” (J Med Chem, 1985).

Biological target: T1, Neprilysin (Rattus norvegicus, UniProt P07861)
T1 sequence (P07861 whole entry): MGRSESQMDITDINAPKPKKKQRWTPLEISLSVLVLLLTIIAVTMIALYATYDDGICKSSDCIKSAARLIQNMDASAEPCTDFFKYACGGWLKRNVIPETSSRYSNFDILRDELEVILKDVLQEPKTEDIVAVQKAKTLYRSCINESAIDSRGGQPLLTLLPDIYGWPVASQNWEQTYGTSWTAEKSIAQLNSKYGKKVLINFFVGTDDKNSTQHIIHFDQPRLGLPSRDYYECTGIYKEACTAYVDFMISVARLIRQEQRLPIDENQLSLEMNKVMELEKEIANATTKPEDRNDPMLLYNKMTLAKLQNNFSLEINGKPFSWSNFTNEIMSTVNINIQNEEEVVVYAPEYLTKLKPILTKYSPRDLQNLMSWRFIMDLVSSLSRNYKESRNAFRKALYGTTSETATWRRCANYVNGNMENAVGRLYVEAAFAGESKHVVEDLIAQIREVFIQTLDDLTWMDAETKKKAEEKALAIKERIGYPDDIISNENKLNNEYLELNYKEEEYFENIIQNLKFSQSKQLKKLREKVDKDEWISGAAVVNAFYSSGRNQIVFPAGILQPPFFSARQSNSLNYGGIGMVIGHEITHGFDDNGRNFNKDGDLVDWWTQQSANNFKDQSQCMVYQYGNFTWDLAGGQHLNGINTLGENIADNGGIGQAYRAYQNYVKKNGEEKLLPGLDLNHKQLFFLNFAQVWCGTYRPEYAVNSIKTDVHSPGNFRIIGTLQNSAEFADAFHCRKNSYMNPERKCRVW
Test: In vitro inhibition of enkephalinase purified from […].
Procedure, shortened: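 Enkephalinase purified from kidney (0.9 ± 0.2 pmol/100 µL final) was preincubated 15 min at 25 °C with or without increasing inhibitor concentrations in 50 mM Tris-HCl, pH 7.4. Tritiated metabolites were separated on polystyrene beads. IC50 came from log probit analysis of five inhibitor concentrations; mean ± SEM of five independent experiments.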

SMILES | IC50
CC(NC(=O)C(CC(=O)NO)Cc1ccccc1)C(=O)O (stereo unspecified) | 2 nM
O=CN(O)C(Cc1ccccc1)C(=O)NCC(=O)O (stereo unspecified) | 1500 nM
CC(C)CCNC(=O)CNC(=O)C(Cc1ccccc1)CN(O)C=O (stereo unspecified) | 800 nM
O=C(CNC(=O)C(Cc1ccccc1)C(=O)NO)NCc1ccccc1 (stereo unspecified) | 750 nM
O=CN(O)CC(Cc1ccccc1)C(=O)NCC(=O)O (stereo unspecified) | 10 nM
O=C(O)CNC(=O)C(CC(=O)O)Cc1ccccc1 (stereo unspecified) | 800 nM
CC(C)CCNC(=O)CNC(=O)C(CC(=O)NO)Cc1ccccc1 (stereo unspecified) | 600 nM
O=CN(O)CC(Cc1ccccc1)C(=O)NCC(=O)NCc1ccccc1 (stereo unspecified) | 1200 nM
COC(=O)CNC(=O)C(Cc1ccccc1)CN(O)C=O (stereo unspecified) | 350 nM
O=C(O)CNC(=O)C(CNO)Cc1ccccc1 (stereo unspecified) | > 1 nM
CC(C)CCNC(=O)CNC(=O)C(Cc1ccccc1)C(=O)NO (stereo unspecified) | 850 nM
O=C(O)CNC(=O)C(Cc1ccccc1)C(=O)O (stereo unspecified) | 700 nM
CC(C)CCNC(=O)CNC(=O)C(Cc1ccccc1)N(O)C=O (stereo unspecified) | 30 nM
COC(=O)CNC(=O)C(Cc1ccccc1)C(=O)NO (stereo unspecified) | 1 nM

Biological target: not listed separately
Test: Inhibitory activity against rat brain Dipeptidyl aminopeptidase using 10 nM of [3H]Leu-enkephalin as substrate
Procedure, shortened: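 Membrane-bound dipeptidylaminopeptidase purified from rat brain and aminopeptidase M purified from rabbit kidney were each preincubated 15 min at 25 °C with or without increasing inhibitor concentrations in 50 mM Tris-HCl, pH 7.4. […] The reaction was stopped with HCl after 30 min, and tritiated metabolites were separated on polystyrene beads. IC50 came from log probit analysis of five inhibitor concentrations; mean ± SEM.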

SMILES | IC50
CC(NC(=O)C(CC(=O)NO)Cc1ccccc1)C(=O)O (stereo unspecified) | 2.1 nM
O=CN(O)C(Cc1ccccc1)C(=O)NCC(=O)O (stereo unspecified) | 232000 nM
O=CN(O)CC(Cc1ccccc1)C(=O)NCC(=O)O (stereo unspecified) | 305 nM
O=C(O)CNC(=O)C(CC(=O)NO)Cc1ccccc1 (stereo unspecified) | 21 nM
O=C(O)CNC(=O)C(Cc1ccccc1)C(=O)NO (stereo unspecified) | 3500 nM

Biological target: T1, Neprilysin
Test: 50% inhibitory activity against enkephalinase purified from rabbit kidney with [3H]D-Ala2-Leu-enkephalin (20 nM) as substrate.

SMILES | IC50
C[C@H](NC(=O)[C@H](CC(=O)NO)Cc1ccccc1)C(=O)O | 1.8 nM
C[C@H](NC(=O)[C@@H](CC(=O)NO)Cc1ccccc1)C(=O)O (racemic) [KELATORPHAN] | 1.7 nM
